Source: ChEMBL document CHEMBL1138570, “2-Acylhydrazino-5-arylpyrrole derivatives: synthesis and antifungal activity evaluation” (Eur J Med Chem, 2009)
≈ marks a conversion by molar mass, not a printed value.

Assays:
[1] = Toxicity against human MCF7 cells assessed as growth inhibition at 10 uM; type: cell-based; details: read-out: GI
Pichia kudriavzevii [2] = assay: Antimicrobial activity against Candida krusei by broth microdilution method; type: functional
Method in brief: (§1)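 MIC by NCCLS broth microdilution. Medium was RPMI 1640 with L-glutamine, buffered with 0.165 M MOPS at pH 7.0. Twofold drug dilutions ran 0.008–200 mg/L. Inoculum was set spectrophotometrically to 10⁶ CFU/mL, then diluted in medium to 2 ×10⁴ cells/mL. Plates were incubated overnight at 35 °C in humid air, agitated, and read visually and at 450 nm.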

Candida parapsilosis [3] = assay: Antimicrobial activity against Candida parapsilosis by broth microdilution method; type: functional; details: Lodderomyces parapsilosis; method in brief: as §1
Candida albicans [4] = assay: Antimicrobial activity against Candida albicans ATCC 10231 by broth microdilution method; type: functional; method in brief: as §1
Pichia kudriavzevii [5] = assay: Antimicrobial activity against Candida krusei after 72 hrs by broth microdilution method; type: functional
Method in brief: (§2)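 MFC: after MIC reading, a sample from each well was plated on Sabouraud dextrose agar and incubated 72 h at 35 °C. MFC was taken as the minimum concentration killing >99% of the original inoculum. The MIC step was NCCLS broth microdilution in MOPS-buffered RPMI 1640 (pH 7.0), with 2 ×10⁴ cells/mL, overnight at 35 °C.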

Candida albicans [6] = assay: Antimicrobial activity against Candida albicans ATCC 10231 after 72 hrs by broth microdilution method; type: functional; details: ATCC 10231, 72 h; method in brief: as §2
Candida parapsilosis [7] = assay: Antimicrobial activity against Candida parapsilosis after 72 hrs by broth microdilution method; type: functional; details: Lodderomyces parapsilosis; method in brief: as §2
Nakaseomyces glabratus [8] = assay: Antimicrobial activity against Candida glabrata by broth microdilution method; type: functional; method in brief: as §1
[9] = Toxicity against human H460 cells assessed as growth inhibition at 10 uM; type: cell-based; details: NCI-H460 cells, read-out: GI
Nakaseomyces glabratus [10] = assay: Antimicrobial activity against Candida glabrata after 72 hrs by broth microdilution method; type: functional; method in brief: as §2
[11] = Toxicity against human SF268 cells assessed as growth inhibition at 10 uM; type: cell-based; details: SF-268 cells, read-out: GI

MIC (Pichia kudriavzevii [2]) [µg/mL] | MIC (Candida parapsilosis [3]) [µg/mL] | MIC (Candida albicans [4]) [µg/mL] | MIC (Nakaseomyces glabratus [8]) [µg/mL] | Structure (SMILES) | inhibition at 10 µM [1] [%] | MFC (Pichia kudriavzevii [5]) [µg/mL] | MFC (Candida albicans [6]) [µg/mL] | MFC (Candida parapsilosis [7]) [µg/mL] | inhibition at 10 µM [9] [%] | MFC (Nakaseomyces glabratus [10]) [µg/mL] | inhibition at 10 µM [11] [%]
0.78 (≈ 2.74 µM) | 0.78 (≈ 2.74 µM) | 0.39 (≈ 1.37 µM) | 0.78 (≈ 2.74 µM) | CCC(=O)NNc1[nH]c(-c2ccc(OC)cc2)cc1C#N | 4.6 | 12.5 (≈ 44 µM) | 6.25 (≈ 22 µM) | 12.5 (≈ 44 µM) | 0 | 12.5 (≈ 44 µM) | 2.1
1.56 (≈ 5.77 µM) | 3.12 (≈ 11.5 µM) | 1.56 (≈ 5.77 µM) | 3.12 (≈ 11.5 µM) | COc1ccc(-c2cc(C#N)c(NNC(C)=O)[nH]2)cc1 | 0 | 3.12 (≈ 11.5 µM) | 6.25 (≈ 23.1 µM) | 6.25 (≈ 23.1 µM) | 0 | 12.5 (≈ 46.2 µM) | 0
3.12 (≈ 10.3 µM) | 3.12 (≈ 10.3 µM) | 3.12 (≈ 10.3 µM) | 3.12 (≈ 10.3 µM) | COC(=O)c1cc(-c2ccc(OC)cc2)[nH]c1NNC(C)=O | 0 | 6.25 (≈ 20.6 µM) | 3.12 (≈ 10.3 µM) | 6.25 (≈ 20.6 µM) | 0 | 12.5 (≈ 41.2 µM) | 0
> 100 | > 100 | > 100 | > 100 | CCOC(=O)c1cc(-c2ccc(Cl)cc2)[nH]c1NNC(=O)Cc1ccc(OC)cc1 |  | > 100 | > 100 | > 100 |  | > 100 | 
12.5 (≈ 43.5 µM) | 6.25 (≈ 21.8 µM) | 3.12 (≈ 10.9 µM) | 6.25 (≈ 21.8 µM) | CCC(=O)NNc1[nH]c(-c2ccccc2)cc1C(=O)OC |  | 25 (≈ 87 µM) | 6.25 (≈ 21.8 µM) | 12.5 (≈ 43.5 µM) |  | 25 (≈ 87 µM) | 
12.5 (≈ 39.4 µM) | 12.5 (≈ 39.4 µM) | 6.25 (≈ 19.7 µM) | 6.25 (≈ 19.7 µM) | COCCC(=O)NNc1[nH]c(-c2ccccc2)cc1C(=O)OC |  | 25 (≈ 78.8 µM) | 12.5 (≈ 39.4 µM) | 100 (≈ 315 µM) |  | 25 (≈ 78.8 µM) | 
> 100 | 25 (≈ 75.9 µM) | > 100 | > 100 | CCCC(=O)NNc1[nH]c(-c2ccc(C)cc2)cc1C(=O)OCC |  | > 100 | > 100 | > 100 |  | > 100 | 
> 100 | > 100 | > 100 | > 100 | CCOC(=O)c1cc(-c2ccc(Cl)cc2)[nH]c1NNC(=O)C(C)C |  | > 100 | > 100 | > 100 |  | > 100 | 
25 (≈ 83.2 µM) | 25 (≈ 83.2 µM) | 3.12 (≈ 10.4 µM) | 12.5 (≈ 41.6 µM) | CCOC(=O)NNc1[nH]c(-c2ccc(OC)cc2)cc1C#N | 0.9 | 50 (≈ 166 µM) | 3.12 (≈ 10.4 µM) | 100 (≈ 333 µM) | 31 | 50 (≈ 166 µM) | 0
